HUVEC prolif 384: human endothelial cell proliferation inhibition. HUVEC proliferation, CellTiter-Glo luminescence, 72 h; active compounds read low. viability, % at 10 µM (by protocol). 1.1% of 86,000 active. AID 648;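 active = viability at or below 30%; inactive = viability above 30%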;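 also: 100% = median luminescence of DMSO-only cell control wells on each plate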
bCat KO growth: beta-catenin-lacking colon tumor cell growth suppression; HCT116 beta-catenin knockout viability, CellTiter-Glo, 60 h; active compounds read low; AID 818; viability, % at 10 µM; 1.5% of 140,000 active;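 active = viability at or under a set limit, the compound median less 4 SD, cut at about 6% in these data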;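 also: 0% = Hyamine 1622 control at 20 µM and 100% = untreated cell control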
H69AR inhibit: growth inhibitors of human H69AR lung tumor cells. H69AR lung tumor viability, ATP luminescence, 72 h; active compounds read low. 6% of 85,000 active. viability, % at 10 µM;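 active = viability at or below 40%; inactive = viability above 40%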;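 also: multidrug resistant small cell line overexpressing MRP-1 efflux transporter; 100% = mean luminescence of untreated control wells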
Fibroblast inh: blocks proliferation of human lung fibroblasts | LL 47 human lung fibroblast viability, ATP luminescence; active compounds read low | viability, % at 10 µM | 1.1% of 85,000 active;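 active = viability at or below 50% in the single dose screen; inactive = viability above 50%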;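 also: compound exposure lasted 72 h before the ATP readout; 100% = median luminescence of untreated cell-only wells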
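test system = LL 47 human lung fibroblasts | amount = 1,150 fibroblasts seeded per well | medium = 15% FBS in IMEM | times = overnight cell rest, 72 h compound treatment at 37 °C | measured by = CellTiter-Glo luminescence measuring cellular ATP | read-out = viability percentage against median untreated-cell control | benchmarks = cell-only wells, no compound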
PTEN del growth: PTEN-deleted cell growth suppression; HCT116 PTEN-null viability, CellTiter-Glo, 60 h; active compounds read low; AID 827; viability, % at 10 µM; 1.2% of 140,000 active;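 active = viability at or below a set limit, 4 SD under the median of all tested compounds, cut at about 3.7% in these data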;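 also: PTEN knockout HCT116 line with beta catenin targeted HCT116 as companion control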
Starred values were filed as active, the others as inactive. Only a selection was taken, and hits are over-represented in it overall.

For Cc1ccnc(N2C(=O)c3cccc4c([N+](=O)[O-])ccc(c34)C2=O)c1 the results were bCat KO growth 1.2* and PTEN del growth 1.3*.
Screening Cn1c(C(=O)OCC(=O)NCc2ccco2)cc2sccc21 returned HUVEC prolif 384 74, bCat KO growth 100, H69AR inhibit 82, Fibroblast inh 97 and PTEN del growth 94.
`CCOC(=O)c1cc2sc(C)cc2n1CC(=O)N(CC)CC` gave HUVEC prolif 384 104, bCat KO growth 85, H69AR inhibit 86, Fibroblast inh 106 and PTEN del growth 80.
COc1ccccc1CC(=O)Nc1ccc(-c2noc(COc3cccc(C)c3C)n2)cc1 was read as HUVEC prolif 384 80, bCat KO growth 75, H69AR inhibit 38*, Fibroblast inh 105 and PTEN del growth 82.
Screening CC1(C)CC(=O)C2=C(C1)N(c1ccc(Cl)cc1)C(=O)C2(O)C(F)(F)F (stereo not drawn) returned bCat KO growth 83 and PTEN del growth 87.
`CN(C)/C=N/c1cc(=O)[nH]c(=O)n1C` gave bCat KO growth 94 and PTEN del growth 98.
`O=C1c2ccccc2C(=O)C1c1ccc2ccccc2n1` gave HUVEC prolif 384 39, bCat KO growth 86, H69AR inhibit 28*, Fibroblast inh 62 and PTEN del growth 80.
Cc1oc(-c2ccccc2F)nc1CN1CCC(C(=O)NC2CCCCCCC2)CC1 was read as HUVEC prolif 384 68, bCat KO growth 18, H69AR inhibit 73, Fibroblast inh 96 and PTEN del growth 29.
N#Cc1cc2c(nc1SCC(=O)Nc1nccs1)CCCCC2 was read as HUVEC prolif 384 84, bCat KO growth 82, H69AR inhibit 69, Fibroblast inh 95 and PTEN del growth 91.
Screening CC(=O)c1cccc(NS(=O)(=O)c2cc(OCC(N)=O)c(C)cc2Cl)c1 returned HUVEC prolif 384 100, bCat KO growth 86, H69AR inhibit 76, Fibroblast inh 96 and PTEN del growth 83.
`COc1ccc(Cn2c(C)c(C)c(C#N)c2NC(=O)Nc2cccc(Cl)c2)cc1` gave HUVEC prolif 384 61, bCat KO growth 79, H69AR inhibit 36*, Fibroblast inh 93 and PTEN del growth 79.
Screening Cc1ccc(N=Nc2c(C)[nH][nH]c2=O)c(C)c1 returned HUVEC prolif 384 13*, bCat KO growth 37, H69AR inhibit 24*, Fibroblast inh 91 and PTEN del growth 33.
O=C(c1ccc(Cl)cc1)c1oc2ccccc2c1CS(=O)c1ccccc1 (stereo not drawn) was read as bCat KO growth 78 and PTEN del growth 72.
`CCCCCCc1cc2cc(-c3nnc(-c4cc(OC)c(OC)c(OC)c4)o3)c(=O)oc2cc1O` gave HUVEC prolif 384 76, bCat KO growth 11, H69AR inhibit 2.3*, Fibroblast inh 62 and PTEN del growth 9.
CC1=NOC(=O)/C1=C\c1ccc(-c2ccc(Cl)cc2Cl)o1 was read as bCat KO growth 4.7* and PTEN del growth 8.
CN1CCN(C(=O)c2cn(C)c3ccc(S(=O)(=O)N(C)C4CCCCC4)cc3c2=O)CC1 was read as HUVEC prolif 384 108, bCat KO growth 94, H69AR inhibit 100, Fibroblast inh 96 and PTEN del growth 91.
`CCNC1=C(Cl)C(=O)c2ccccc2C1=O` gave HUVEC prolif 384 101, bCat KO growth 19, H69AR inhibit 41, Fibroblast inh 69 and PTEN del growth 31.
CC(C)CCn1c(Sc2nc3ccccc3o2)nc2c1c(=O)[nH]c(=O)n2C was read as bCat KO growth 5.4* and PTEN del growth 3.4*.
For CN(C)c1ccc(N=Nc2ccccc2C(=O)OCC(=O)N(C)c2ccccc2)cc1 the results were bCat KO growth 60 and PTEN del growth 91.
`CCOC(=O)c1[nH]c(C)c(C(=O)Nc2cc(OC)ccc2OC)c1C` gave HUVEC prolif 384 56, bCat KO growth 18, H69AR inhibit 28*, Fibroblast inh 60 and PTEN del growth 19.
O=c1oc2ccccc2cc1-c1csc(Nc2nc3c(F)cccc3s2)n1 was read as bCat KO growth 5.1* and PTEN del growth 2.5*.
`Cc1ccc2nc(/C(C#N)=C\c3cc(C)n(-c4cccc([N+](=O)[O-])c4)c3C)[nH]c2c1` gave HUVEC prolif 384 75, bCat KO growth 42, H69AR inhibit 58, Fibroblast inh 92 and PTEN del growth 51.
`Cc1ccc(C2=Nc3ccccc3NC(C)(c3ccc(C)o3)C2)o1` (stereo not drawn) gave HUVEC prolif 384 85, bCat KO growth 75, H69AR inhibit 38*, Fibroblast inh 86 and PTEN del growth 88.
Screening Cc1[nH]n2c(=O)c3c(nc2c1-c1ccc(Cl)cc1)CCC3 returned HUVEC prolif 384 45, bCat KO growth 15, H69AR inhibit 26*, Fibroblast inh 73 and PTEN del growth 16.
For Oc1ccc(-c2nc3c4c(ncn3n2)-c2ccccc2CC42CCCC2)cc1 the results were bCat KO growth 3.0* and PTEN del growth 2.6*.
CCOC(=O)CN1C2=NCCN2c2ccccc21 was read as HUVEC prolif 384 108, bCat KO growth 98, H69AR inhibit 101, Fibroblast inh 105 and PTEN del growth 112.
`CCOc1ccc2nc(NC3=NC(c4ccc(OC)cc4)CC(=O)N3)nc(C)c2c1` (stereo not drawn) gave bCat KO growth 1.4* and PTEN del growth 1.8*.
`O=c1[nH][nH]c(-c2ccccc2O)c1C(C[N+](=O)[O-])c1ccc(Cl)cc1Cl` (stereo not drawn) gave bCat KO growth 36 and PTEN del growth 58.
For CCC(C)n1c(SCc2ccccc2)nc2ccsc2c1=O (stereo not drawn) the results were bCat KO growth 80 and PTEN del growth 74.
O=C(CCN1CCN(c2ccccc2F)CC1)c1ccc(Br)cc1 was read as HUVEC prolif 384 70, bCat KO growth 73, H69AR inhibit 7.7*, Fibroblast inh 86 and PTEN del growth 62.
Screening Clc1ccc(-c2csc3ncnc(NCCN4CCOCC4)c23)cc1 returned HUVEC prolif 384 88, bCat KO growth 50, H69AR inhibit 56, Fibroblast inh 89 and PTEN del growth 62.
Screening CCC(C)Nc1c2c(nc3c(-c4ccccc4)c(C)nn13)CCC2 (stereo not drawn) returned HUVEC prolif 384 94, bCat KO growth 83, H69AR inhibit 30*, Fibroblast inh 97 and PTEN del growth 80.
O=c1cc(CN2CCN(C/C=C/c3ccccc3)CC2)c2cc(O)ccc2o1 was read as HUVEC prolif 384 75, bCat KO growth 14, H69AR inhibit 39*, Fibroblast inh 98 and PTEN del growth 31.
Screening CCOc1ccc(-c2noc(-c3ccncc3)n2)cc1OCC returned HUVEC prolif 384 110, bCat KO growth 111, H69AR inhibit 68, Fibroblast inh 103 and PTEN del growth 97.
`COc1cccc(NC(=O)N(CCCN2CCOCC2)C(C)c2cc3ccccc3o2)c1` (stereo not drawn) gave HUVEC prolif 384 84, bCat KO growth 69, H69AR inhibit 32*, Fibroblast inh 90 and PTEN del growth 65.
COc1ccc(/C=C/C(=O)c2ccccc2O)cc1 was read as bCat KO growth 65 and PTEN del growth 72.
Screening COc1ccc(Nc2oc(COc3ccccc3F)nc2C#N)cc1 returned HUVEC prolif 384 87, bCat KO growth 57, H69AR inhibit 5.4*, Fibroblast inh 93 and PTEN del growth 55.

Source: PubChem
